IC50 and inhibition data for 35 molecules are collected here from ChEMBL document CHEMBL1777751, “Virtual screening and further development of novel ALK inhibitors” (Bioorg Med Chem, 2011).

The structures appear in SMILES notation. pIC50: −log10 of the molar value. A value given as a limit tells only on which side of the number the result lay.

The target in assay [1] is T1, ALK tyrosine kinase receptor (Homo sapiens, UniProt Q9UM73). Description: Inhibition of ALK using FL-Peptide 13, 5-FAM-KKSRGDYMTMQIG-CONH2 substrate after 60 mins by mobility shift assay.
Target sequence in this assay (Q9UM73 whole entry): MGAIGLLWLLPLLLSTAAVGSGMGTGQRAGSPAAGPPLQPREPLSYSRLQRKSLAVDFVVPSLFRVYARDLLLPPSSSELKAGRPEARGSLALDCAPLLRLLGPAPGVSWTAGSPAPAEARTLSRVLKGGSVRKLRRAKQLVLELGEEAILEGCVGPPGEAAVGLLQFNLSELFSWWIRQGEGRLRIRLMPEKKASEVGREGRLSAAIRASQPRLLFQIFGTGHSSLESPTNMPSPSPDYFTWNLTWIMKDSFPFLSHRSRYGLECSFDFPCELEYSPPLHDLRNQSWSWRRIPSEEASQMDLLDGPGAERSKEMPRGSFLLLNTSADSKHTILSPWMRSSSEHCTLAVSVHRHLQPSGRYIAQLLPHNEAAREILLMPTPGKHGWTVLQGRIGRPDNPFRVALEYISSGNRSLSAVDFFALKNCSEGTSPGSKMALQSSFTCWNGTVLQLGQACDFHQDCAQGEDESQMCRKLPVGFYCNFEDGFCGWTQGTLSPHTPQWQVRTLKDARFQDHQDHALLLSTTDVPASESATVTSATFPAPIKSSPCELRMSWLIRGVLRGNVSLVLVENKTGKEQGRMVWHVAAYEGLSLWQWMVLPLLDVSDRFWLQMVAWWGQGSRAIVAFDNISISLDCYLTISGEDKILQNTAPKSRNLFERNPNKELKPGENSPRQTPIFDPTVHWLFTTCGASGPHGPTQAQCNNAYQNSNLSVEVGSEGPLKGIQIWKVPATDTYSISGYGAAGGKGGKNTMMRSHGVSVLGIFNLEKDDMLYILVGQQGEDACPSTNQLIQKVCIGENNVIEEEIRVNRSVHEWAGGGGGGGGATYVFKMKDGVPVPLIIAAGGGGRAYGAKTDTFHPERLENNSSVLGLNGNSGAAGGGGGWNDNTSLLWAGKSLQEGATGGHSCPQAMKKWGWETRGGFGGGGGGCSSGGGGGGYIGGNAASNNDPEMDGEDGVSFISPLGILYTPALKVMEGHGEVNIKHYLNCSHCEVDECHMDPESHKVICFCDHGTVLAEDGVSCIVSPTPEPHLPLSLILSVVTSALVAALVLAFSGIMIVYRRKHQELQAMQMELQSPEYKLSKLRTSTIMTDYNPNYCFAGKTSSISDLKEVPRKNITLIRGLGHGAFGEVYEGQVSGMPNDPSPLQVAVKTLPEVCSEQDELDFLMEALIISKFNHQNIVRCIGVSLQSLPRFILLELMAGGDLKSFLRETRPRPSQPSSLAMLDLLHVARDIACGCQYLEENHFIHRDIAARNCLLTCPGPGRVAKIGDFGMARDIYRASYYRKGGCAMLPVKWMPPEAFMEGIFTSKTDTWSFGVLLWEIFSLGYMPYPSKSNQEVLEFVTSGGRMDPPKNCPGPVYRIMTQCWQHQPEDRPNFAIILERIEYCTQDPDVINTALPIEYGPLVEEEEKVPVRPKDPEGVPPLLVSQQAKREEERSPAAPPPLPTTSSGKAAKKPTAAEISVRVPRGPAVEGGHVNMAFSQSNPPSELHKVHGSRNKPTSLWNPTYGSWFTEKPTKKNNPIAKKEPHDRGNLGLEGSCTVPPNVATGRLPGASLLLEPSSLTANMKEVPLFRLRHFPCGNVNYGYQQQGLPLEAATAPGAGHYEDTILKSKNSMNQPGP
Assay [2] deals with T1, ALK tyrosine kinase receptor. Description: Inhibition of ALK using FL-Peptide 13, 5-FAM-KKSRGDYMTMQIG-CONH2 substrate at 10 uM after 60 mins by mobility shift assay. The essentials: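 Recombinant ALK at 42 ng/mL, with 1.5 µM fluorescent peptide substrate and ATP. Buffer: 50 mM Hepes pH 7.4, 10 mM MgCl2, 1 mM DTT, 1% protease and 1% phosphatase inhibitor cocktails, 0.01% Brij-35. Compound was added in 5% DMSO. Incubated 60 min at room temperature, then read by mobility shift.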
Target sequence in this assay (Q9UM73 19-1620 limits assumed): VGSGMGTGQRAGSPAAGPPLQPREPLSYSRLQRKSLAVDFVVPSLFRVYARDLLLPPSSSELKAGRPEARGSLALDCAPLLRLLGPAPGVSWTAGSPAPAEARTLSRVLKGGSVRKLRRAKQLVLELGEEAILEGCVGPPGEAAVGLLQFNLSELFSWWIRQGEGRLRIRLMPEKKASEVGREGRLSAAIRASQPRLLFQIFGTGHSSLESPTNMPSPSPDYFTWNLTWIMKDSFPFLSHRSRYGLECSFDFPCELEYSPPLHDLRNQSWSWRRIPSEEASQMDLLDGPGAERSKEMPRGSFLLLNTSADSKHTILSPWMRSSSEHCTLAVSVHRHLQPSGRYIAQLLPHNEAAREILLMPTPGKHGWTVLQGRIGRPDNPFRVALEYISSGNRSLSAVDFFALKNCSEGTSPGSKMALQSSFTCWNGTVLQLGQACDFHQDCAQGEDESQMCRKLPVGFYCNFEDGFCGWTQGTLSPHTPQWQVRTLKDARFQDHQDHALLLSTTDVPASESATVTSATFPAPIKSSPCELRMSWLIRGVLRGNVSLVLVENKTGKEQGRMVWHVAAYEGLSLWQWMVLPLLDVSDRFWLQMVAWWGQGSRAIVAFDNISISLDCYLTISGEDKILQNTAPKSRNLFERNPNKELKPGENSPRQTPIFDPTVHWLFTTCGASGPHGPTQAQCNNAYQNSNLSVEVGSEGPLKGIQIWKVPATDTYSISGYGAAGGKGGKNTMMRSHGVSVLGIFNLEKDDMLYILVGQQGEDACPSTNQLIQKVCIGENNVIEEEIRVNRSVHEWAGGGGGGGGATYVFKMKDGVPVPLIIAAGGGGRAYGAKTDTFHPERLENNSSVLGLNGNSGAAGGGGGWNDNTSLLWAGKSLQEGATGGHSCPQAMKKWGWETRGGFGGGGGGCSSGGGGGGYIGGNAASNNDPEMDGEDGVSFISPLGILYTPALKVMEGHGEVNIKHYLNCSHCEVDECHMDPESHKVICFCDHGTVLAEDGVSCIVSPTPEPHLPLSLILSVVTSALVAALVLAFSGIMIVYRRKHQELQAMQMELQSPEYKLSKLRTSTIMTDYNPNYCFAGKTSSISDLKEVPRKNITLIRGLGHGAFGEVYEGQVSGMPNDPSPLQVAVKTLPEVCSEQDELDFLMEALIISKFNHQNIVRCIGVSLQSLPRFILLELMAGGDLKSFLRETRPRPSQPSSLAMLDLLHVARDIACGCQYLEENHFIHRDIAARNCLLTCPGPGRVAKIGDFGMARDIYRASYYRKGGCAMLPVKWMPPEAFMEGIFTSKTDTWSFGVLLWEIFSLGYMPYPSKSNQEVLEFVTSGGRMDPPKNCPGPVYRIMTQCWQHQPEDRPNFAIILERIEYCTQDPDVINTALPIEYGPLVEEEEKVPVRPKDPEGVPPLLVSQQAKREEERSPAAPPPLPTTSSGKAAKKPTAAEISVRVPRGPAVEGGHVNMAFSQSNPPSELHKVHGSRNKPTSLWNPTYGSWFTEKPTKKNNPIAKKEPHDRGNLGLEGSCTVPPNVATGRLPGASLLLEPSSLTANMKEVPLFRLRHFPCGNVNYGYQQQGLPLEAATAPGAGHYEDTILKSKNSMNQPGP

The target in assay [3] is Tyrosine-protein kinase ABL1 (Homo sapiens) (UniProt P00519). Description: Inhibition of ABL at 4 uM by mobility shift assay. The gist of the method: (§1)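 Tyrosine kinase panel run by a contract lab. Each enzyme was incubated with 1 mM ATP and 1 µM of its appropriate peptide substrate, and the product was then read by mobility shift.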
Assay [4] has as its target T1, ALK tyrosine kinase receptor. As to the kind of experiment: Inhibition of ALK at 4 uM by mobility shift assay. The gist of the method: as §1
Target sequence in this assay (Q9UM73 19-1620 limits assumed): as above
Assay [5] concerns the target High affinity nerve growth factor receptor (Homo sapiens) (UniProt P04629). Description: Inhibition of TRKA at 4 uM by mobility shift assay. The essentials:
as §1

For assay [6], the target named is Epidermal growth factor receptor (Homo sapiens) (UniProt P00533). As to the kind of experiment: Inhibition of EGFR at 4 uM by mobility shift assay. The gist of the method:
as §1

The target in assay [7] is Insulin receptor (Homo sapiens) (UniProt P06213). Description: Inhibition of INSR at 4 uM by mobility shift assay. The essentials:
as §1

Assay [8] has as its target Tyrosine-protein kinase SYK (Homo sapiens) (UniProt P43405). Description: Inhibition of SYK at 4 uM by mobility shift assay. The essentials: as §1
The target of assay [9] is Tyrosine-protein kinase JAK3 (Homo sapiens) (UniProt P52333). As to the kind of experiment: Inhibition of JAK3 at 4 uM by mobility shift assay. The essentials:
as §1

Assay [10] concerns the target Tyrosine-protein kinase ITK/TSK (Homo sapiens) (UniProt Q08881). Description: Inhibition of ITK at 4 uM by mobility shift assay. The gist of the method:
as §1

Assay [11] concerns the target Proto-oncogene tyrosine-protein kinase Src (Homo sapiens) (UniProt P12931). As to the kind of experiment: Inhibition of SRC at 4 uM by mobility shift assay. The gist of the method: as §1
Assay [12] deals with Hepatocyte growth factor receptor (Homo sapiens) (UniProt P08581). Description: Inhibition of MET at 4 uM by mobility shift assay. The essentials: as §1
Assay [13] concerns the target Angiopoietin-1 receptor (Homo sapiens) (UniProt Q02763). Description: Inhibition of TIE2 at 4 uM by mobility shift assay. The gist of the method:
as §1

Assay [14] addresses Protein-tyrosine kinase 2-beta (Homo sapiens) (UniProt Q14289). As to the kind of experiment: Inhibition of PYK2 at 4 uM by mobility shift assay. The essentials:
as §1

Assay [15] addresses Ephrin type-B receptor 4 (Homo sapiens) (UniProt P54760). Description: Inhibition of EPHB4 at 4 uM by mobility shift assay.
The target in assay [16] is T1, ALK tyrosine kinase receptor. Description: Inhibition of EML4-ALK at 4 uM by mobility shift assay. The essentials:
as §1
Target sequence in this assay (Q9UM73 19-1620 limits assumed): as above

Assay [17] deals with Ephrin type-A receptor 2 (Homo sapiens) (UniProt P29317). Description: Inhibition of EPHA2 at 4 uM by mobility shift assay. The essentials: as §1
Assay [18] addresses Tyrosine-protein kinase CSK (Homo sapiens) (UniProt P41240). As to the kind of experiment: Inhibition of CSK at 4 uM by mobility shift assay. The essentials:
as §1

Assay [19] is described as follows: Inhibition of NPM1/ALK at 4 uM by mobility shift assay. The gist of the method:
as §1

Assay [20] concerns the target Tyrosine-protein kinase Lck (Homo sapiens) (UniProt P06239). Description: Inhibition of LCK at 4 uM by mobility shift assay. The gist of the method:
as §1

Assay [21] concerns the target Fibroblast growth factor receptor 1 (Homo sapiens) (UniProt P11362). Description: Inhibition of FGFR1 at 4 uM by mobility shift assay. The essentials:
as §1

Assay [22] addresses Tyrosine-protein kinase receptor TYRO3 (Homo sapiens) (UniProt Q06418). Description: Inhibition of TYRO3 at 4 uM by mobility shift assay. The gist of the method: as §1
Assay [23] addresses Platelet-derived growth factor receptor alpha (Homo sapiens) (UniProt P16234). As to the kind of experiment: Inhibition of PDGFRa at 4 uM by mobility shift assay. The gist of the method:
as §1

Assay [24] addresses Receptor-type tyrosine-protein kinase FLT3 (Homo sapiens) (UniProt P36888). Description: Inhibition of FLT3 at 4 uM by mobility shift assay. The gist of the method: as §1
For assay [25], the target named is Vascular endothelial growth factor receptor 2 (Homo sapiens) (UniProt P35968). As to the kind of experiment: Inhibition of KDR at 4 uM by mobility shift assay. The gist of the method: as §1
In assay [26] the target is Insulin-like growth factor 1 receptor (Homo sapiens) (UniProt P08069). Description: Inhibition of IGF-1R at 4 uM by mobility shift assay. The essentials:
as §1

Chain of Insulin-like growth factor 1 receptor (Homo sapiens) (P08069 31-736 limits assumed): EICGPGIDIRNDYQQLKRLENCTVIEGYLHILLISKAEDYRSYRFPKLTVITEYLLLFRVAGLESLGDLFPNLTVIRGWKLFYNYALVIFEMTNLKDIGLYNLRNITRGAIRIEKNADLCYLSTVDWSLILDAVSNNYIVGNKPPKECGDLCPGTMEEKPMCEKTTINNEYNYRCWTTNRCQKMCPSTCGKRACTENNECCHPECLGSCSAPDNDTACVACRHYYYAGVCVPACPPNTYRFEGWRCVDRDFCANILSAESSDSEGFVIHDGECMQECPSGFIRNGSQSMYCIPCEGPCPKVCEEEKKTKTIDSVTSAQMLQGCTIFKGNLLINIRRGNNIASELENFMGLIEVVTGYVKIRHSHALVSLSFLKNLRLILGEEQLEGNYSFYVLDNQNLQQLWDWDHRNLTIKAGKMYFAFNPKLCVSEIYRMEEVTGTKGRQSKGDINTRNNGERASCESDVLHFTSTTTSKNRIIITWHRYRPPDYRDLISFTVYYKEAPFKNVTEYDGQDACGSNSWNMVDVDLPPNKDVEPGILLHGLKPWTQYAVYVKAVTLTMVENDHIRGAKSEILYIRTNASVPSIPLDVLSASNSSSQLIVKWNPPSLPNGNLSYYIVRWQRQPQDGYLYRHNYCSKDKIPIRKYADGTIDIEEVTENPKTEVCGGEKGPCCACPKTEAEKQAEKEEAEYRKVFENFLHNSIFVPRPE
Chain of Insulin-like growth factor 1 receptor (Homo sapiens) (P08069 741-1367 limits assumed): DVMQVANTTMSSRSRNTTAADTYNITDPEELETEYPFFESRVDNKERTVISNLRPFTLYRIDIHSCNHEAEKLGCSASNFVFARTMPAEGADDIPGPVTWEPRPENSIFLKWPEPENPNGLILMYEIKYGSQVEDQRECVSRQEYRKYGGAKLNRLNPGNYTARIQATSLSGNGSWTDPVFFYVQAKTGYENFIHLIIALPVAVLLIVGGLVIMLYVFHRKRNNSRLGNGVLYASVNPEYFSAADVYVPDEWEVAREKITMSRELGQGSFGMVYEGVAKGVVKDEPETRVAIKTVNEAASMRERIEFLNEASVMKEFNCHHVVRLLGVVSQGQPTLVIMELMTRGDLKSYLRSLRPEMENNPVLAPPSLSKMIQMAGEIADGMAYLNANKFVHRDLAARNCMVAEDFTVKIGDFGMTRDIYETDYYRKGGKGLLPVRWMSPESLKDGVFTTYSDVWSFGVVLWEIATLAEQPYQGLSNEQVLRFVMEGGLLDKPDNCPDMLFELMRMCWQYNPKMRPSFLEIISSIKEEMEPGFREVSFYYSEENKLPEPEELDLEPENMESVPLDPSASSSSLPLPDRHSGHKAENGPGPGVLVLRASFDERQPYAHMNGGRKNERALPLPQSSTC
Chain of Tyrosine-protein kinase CSK (Homo sapiens) (P41240 2-450 limits assumed): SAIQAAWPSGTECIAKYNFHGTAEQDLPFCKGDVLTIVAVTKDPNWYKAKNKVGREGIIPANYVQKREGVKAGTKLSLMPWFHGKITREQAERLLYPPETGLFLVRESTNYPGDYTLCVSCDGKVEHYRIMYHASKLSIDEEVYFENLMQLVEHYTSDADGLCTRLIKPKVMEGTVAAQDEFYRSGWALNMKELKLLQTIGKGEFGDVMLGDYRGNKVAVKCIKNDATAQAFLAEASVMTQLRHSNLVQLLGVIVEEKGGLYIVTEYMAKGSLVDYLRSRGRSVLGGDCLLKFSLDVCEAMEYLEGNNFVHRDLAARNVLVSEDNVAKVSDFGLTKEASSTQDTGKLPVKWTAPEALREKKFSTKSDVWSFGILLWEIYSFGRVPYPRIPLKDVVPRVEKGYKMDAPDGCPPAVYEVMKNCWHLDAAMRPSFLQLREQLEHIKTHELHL

Regarding `Cc1ccc(NC2=NC(=O)/C(=C3\C(=O)Nc4ccccc43)S2)cc1`, the negative logarithm of the IC50 (pIC50) in [1] is 5.43.
On the same count and under the same terms, the result for `O=[N+]([O-])c1ccc2ncnc(Nc3ccc(O)cc3)c2c1` reads 5.06.
In the case of `CC(=O)COc1ccc2c(c1)O/C(=C\c1ccc([N+](=O)[O-])cc1)C2=O`, the inhibition in [2] was over 50%.
Still for that read-out and setting: the result for `CCc1nc(/C=C2\C(=O)Nc3ccccc32)c[nH]1` reads over 50%; that for `Oc1ccc(-n2cccc2)cc1C(O)O`, over 50%; that for `Oc1ccc(C2Oc3cc(O)cc(O)c3CC2O)cc1` (stereo not given), over 50%.
As for `COc1cc2c(-c3ccc(O)cc3)nc3[nH]nc(C)c3c2cc1OC`, in [1], the pIC50 was at least 7.00.
Regarding `Cn1cc(/C=C2\C(=O)Nc3ccccc32)c2ccccc21`, the inhibition in assay [2] is over 50%.
Still for that read-out and setting: the result for `O=C1c2c(cc(O)c(O)c2O)CCCC1O` (stereo not given) reads over 50%.
Turning to `COc1cc2ncnc(Nc3ccc(O)cc3)c2cc1OC` [WHI-P131], the pIC50 in assay [1] was 5.62.
Turning to `Oc1ccc(Nc2nc(-c3ccccc3O)nc3ccccc23)cc1`, the negative-log IC50 (pIC50) in assay [1] is 5.37.
Turning to `COc1cc(-c2nc3cc(C)ccn3c2/N=C/c2cc(Cl)ccc2O)ccc1O`, in [1], the negative-log IC50 (pIC50) is 5.62.
Still for that read-out and setting: the result for `Cc1cc(-c2ccc(N)cc2)c(/C=C2\C(=O)Nc3ccccc32)[nH]1` reads 6.43.
On the same count and under the same terms, the result for `Cc1[nH]c(/C=C2\C(=O)Nc3ccccc32)c(C)c1-c1ccc(NCCN)cc1` reads 6.38.
With `O=C1Nc2ccccc2/C1=C/c1c[nH]nc1-c1cccs1`, the inhibition in assay [2] was over 50%.
The same measure, in the same setting: next, `O=C(OCc1cc(=O)oc2cc(O)c(O)cc12)c1cc2ccccc2cc1O`: over 50%.
On the same count and under the same terms, next, `Oc1c2ccccc2c2c3c(cccc13)N=N2`: over 50%.
In the case of `CN(C)S(=O)(=O)c1ccc2c(c1)/C(=C/c1cc3c([nH]1)CCCC3)C(=O)N2`, the negative-log IC50 (pIC50) in assay [1] is 6.07.
Still for that read-out and setting: the result for `CCc1nc(C)c(/C=C2\C(=O)Nc3ccccc32)[nH]1` reads 5.86.
As for `Oc1ccc(Nc2ncnc3ccc(Br)cc23)cc1`, in assay [2], the inhibition was over 50%. Further, the pIC50 in assay [1] is 5.55.
Take `Cc1cc(-c2cccc(NCCN)c2)c(/C=C2\C(=O)Nc3ccccc32)[nH]1`: the negative logarithm of the IC50 (pIC50) in assay [1] was 7.05.
Still for that read-out and setting: next, `COc1c(OCCN2CCCCC2)cc(F)c2c(-c3ccc(O)c(Cl)c3)nc3[nH]nc(C)c3c12`: at least 7.00.
Consider `Oc1cc(C(O)O)c2cc(Oc3ccc4nc(O)cc(C(O)O)c4c3)ccc2n1`, for which the inhibition in [2] was over 50%.
On to `Oc1ccccc1-c1nc(Nc2ccc(Cl)cc2)c2ccccc2n1`, for which, in assay [1], the pIC50 was 5.19.
For the molecule `NC(Cc1cc(O)c(O)cc1O)C(O)O` (stereo not given), the inhibition in assay [2] is over 50%.
For the molecule `Cc1cc(-c2cccc(N)c2)c(/C=C2\C(=O)Nc3ccccc32)[nH]1`, the inhibition was 5.1% in assay [3]; 97.6% in [4]; 99.4% in [5]; -2.3% in assay [6]; 97.2% in assay [7]; 58.5% in assay [8]. In addition, the inhibition is 9% in [9]; 34.2% in assay [10]; 39% in assay [11]; 12.7% in assay [12]; 14% in assay [13]; 86.5% in assay [14]. For the same molecule, the inhibition in assay [15] was 5.1%; in [16] it was 98.7%; in assay [17] it was 4.9%; in [18], -6.5%; in [19], 93.8%; in [20] it was 69.8%. In addition, the inhibition in assay [21] was 62.7%; in assay [22], 100%; in assay [23], 56.6%; in [24] it was 98.1%; in [25], 81.7%; in assay [26], 91.2%. Also, the pIC50 in assay [1] was 7.21.
On to `Cc1[nH]c(/C=C2\C(=O)Nc3ccc(F)cc32)c(C)c1C(=O)O`, for which the negative logarithm of the IC50 (pIC50) in assay [1] is 6.04.
In the case of `CC1CN(Cc2c(-c3cccs3)[nH]c3ncccc23)CC(C)O1` (stereo not given), in [1], the negative-log IC50 (pIC50) is 5.03.
On the same count and under the same terms, next, `O=C1Nc2ccccc2/C1=C/c1c[nH]nc1-c1ccccc1`: 5.76.
Take `COc1cc(N2CCCC2)ccc1/C=C1\C(=O)NC(=O)N(c2cccnc2)C1=O`: in [2], the inhibition is over 50%.
Turning to `CCOC(=O)c1ccc(Nc2nc(Nc3ccc(Cl)cc3)c3nccnc3n2)cc1`, the negative logarithm of the IC50 (pIC50) in assay [1] is 5.46.
Same read-out and setting: the result for `Cc1[nH]c(/C=C2\C(=O)Nc3ccccc32)c(C)c1-c1cccc(NCCN)c1` reads 6.22; that for `Cc1cc(-c2ccc(N)cc2)c(/C=C2\C(=O)Nc3ccc(N)cc32)[nH]1`, 7.17; that for `Cc1cc(-c2cccc(N)c2)c(/C=C2\C(=O)Nc3ccc(N)cc32)[nH]1`, 7.29.
Still for that read-out and setting: the result for `Cc1cc(-c2ccc(NCCN)cc2)c(/C=C2\C(=O)Nc3ccccc32)[nH]1` reads 6.83.
